Assay results reported in paper PMC7263447 (Journal of medicinal chemistry, 2020).
Ends that are not written are not given here. * marks the point of attachment. Dnp = O=[N+]([O-])c1ccc(*)c([N+](=O)[O-])c1

How the values were obtained:
[1] = tested on: MDA-MB-231 cells; assay: Complement-dependent cytotoxicity; type: cell-based, human; conditions: 1 μM conjugate, 12.5% PHS, 4 h, LDH release
Summary of the method: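 Cells (240000 MDA-MB-231) were treated in suspension with 1 μM conjugate for 5 min at 37 °C, at pH 7.4 or 6.0. After washing they were opsonised with 25 μg/mL rabbit anti-DNP-KLH (30 min, 4 °C). Pooled human complement serum was added to 12.5% in DMEM for 4 h at 37 °C. Supernatant LDH was assayed in triplicate (30 min RT, 490/680 nm). Cytotoxicity is relative to antibody-only cells without peptide. Mean ± SEM, n = 3–12.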

[2] = tested on: MDA-MB-231 cells; assay: Antibody recruitment assay, anti-DNP-A488, flow cytometry; type: cell-based, human; conditions: 1 μM conjugate, pH 7.4 or 6.0, 25 μg/mL anti-DNP-A488, flow cytometry, n = 3
Summary of the method: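 Conjugate held at 20 μM in 5 mM sodium phosphate pH 9.0 for 1 h at RT, then diluted and pH-adjusted with citrate/PBS. Cells were washed, stained with anti-DNP-A488 rabbit polyclonal for 30 min at 4 °C, fixed in 4% PFA and read by flow cytometry. Values are fold over pH 7.4 antibody-only cells.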

[3] = tested on: MDA-MB-231 cells; assay: Antibody-dependent cellular cytotoxicity with PBMCs; type: cell-based, human
Summary of the method: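 MDA-MB-231 cells (150000) were exposed to the pH-adjusted conjugate for 5 min at 37 °C, at pH 7.4 or 6.0. After washing, they were incubated with unconjugated rabbit anti-DNP-KLH (25 μg/mL, 30 min, 4 °C). Single-donor human PBMCs were added at 50:1 in RPMI 1640 for 4 h at 37 °C. Supernatant LDH was read at 490/680 nm. Cytotoxicity % = (LDH − normal)/normal × 100. Control normal release was effector-only or target-only at pH 7.4.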

[4] = tested on: MDA-MB-231 cells; assay: Antibody recruitment from pooled human serum; type: cell-based; conditions: 1 μM conjugate, pH 7.4 or 6.0, 12.5% PHS, FITC-labeled anti-human IgG, n = 3
[5] = tested on: MDA-MB-231 cells; assay: Toxicity of conjugate alone; type: cell-based, human; conditions: ≤10 μM conjugate only, LDH release (Figure S8)
[6] = tested on: MDA-MB-231 cells; assay: Antibody-dependent cellular cytotoxicity with haNK cells; type: cell-based, human; conditions: 500 nM conjugate, anti-DNP antibody, haNK effector:target 5:1, 4 h, LDH release
Summary of the method: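 Targets were 150000 MDA-MB-231 cells, pulsed 5 min at 37 °C at pH 7.4 or 6.0. They were then held with 25 μg/mL rabbit anti-DNP-KLH for 30 min at 4 °C. Effectors were IL-2-maintained F176V CD16+ NK-92 (haNK) cells at 5:1 in MEMα, 4 h, 37 °C. Supernatant LDH was read at 490/680 nm. Lysis % = (LDH − normal)/normal × 100, normal being antibody plus effectors without conjugate. Mean ± SEM, n = 3–12.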

Dnp-KEQNPIYWARYADWLFTTPLLLLELALLVDADEGTG [Conjugate 2]
cell lysis (CDC) ([1]; pH 6.0, anti-DNP antibody): 10% | toxicity (CDC) ([1]; pH 7.4, anti-DNP antibody): no toxicity at all | anti-DNP antibody recruitment (cellular fluorescence) [2]: highest level of cellular fluorescence | pH selectivity of PBMC-mediated cell lysis ([3]; 1 μM conjugate, anti-DNP antibody, pH 6.0 vs 7.4): ~ 2 fold | cell lysis with mock anti-FITC antibodies or without antibodies (PBMCs) ([3]; control, mock anti-FITC antibodies or no antibodies prior to PBMCs (Figure S7A)): cell lysis was not observed | antibody recruitment from serum (relative fluorescence) [4]: significant increase in relative fluorescence at pH 6.0 compared to that at pH 7.4 | cell lysis by conjugate only [5]: cell lysis was not observed | cell lysis (ADCC, haNK cells), maximum efficacy [6]: ~ 40%
